Numbering of substitutions follows the chain as printed. pIC50: −log10 of the molar value. The source made the active and inactive calls. The calls are words filed in the database; no cut-off is given here.
How the values were obtained:
[1] = molecular target: T1, Beta-N-acetyl-D-hexosaminidase-A/B (Homo sapiens, UniProt P07686+P06865); experiment: Inhibition of human placental HexA using pNPGlcNAc substrate
T1 sequence (P07686 whole entry): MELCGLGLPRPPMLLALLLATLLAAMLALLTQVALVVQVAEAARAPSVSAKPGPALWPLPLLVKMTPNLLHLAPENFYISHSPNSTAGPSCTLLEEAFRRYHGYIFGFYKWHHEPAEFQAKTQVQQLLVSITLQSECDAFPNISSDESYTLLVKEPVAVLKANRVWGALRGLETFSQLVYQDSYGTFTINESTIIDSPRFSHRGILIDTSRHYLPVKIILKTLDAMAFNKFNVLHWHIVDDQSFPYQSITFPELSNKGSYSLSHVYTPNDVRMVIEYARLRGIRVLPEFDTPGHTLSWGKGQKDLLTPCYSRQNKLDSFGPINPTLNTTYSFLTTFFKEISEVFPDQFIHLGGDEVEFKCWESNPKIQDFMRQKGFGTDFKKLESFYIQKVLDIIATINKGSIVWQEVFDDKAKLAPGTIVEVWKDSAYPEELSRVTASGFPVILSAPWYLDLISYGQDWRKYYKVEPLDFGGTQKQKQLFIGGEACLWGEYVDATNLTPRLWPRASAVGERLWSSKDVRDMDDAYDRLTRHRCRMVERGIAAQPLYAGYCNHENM
T1 sequence (P06865 whole entry): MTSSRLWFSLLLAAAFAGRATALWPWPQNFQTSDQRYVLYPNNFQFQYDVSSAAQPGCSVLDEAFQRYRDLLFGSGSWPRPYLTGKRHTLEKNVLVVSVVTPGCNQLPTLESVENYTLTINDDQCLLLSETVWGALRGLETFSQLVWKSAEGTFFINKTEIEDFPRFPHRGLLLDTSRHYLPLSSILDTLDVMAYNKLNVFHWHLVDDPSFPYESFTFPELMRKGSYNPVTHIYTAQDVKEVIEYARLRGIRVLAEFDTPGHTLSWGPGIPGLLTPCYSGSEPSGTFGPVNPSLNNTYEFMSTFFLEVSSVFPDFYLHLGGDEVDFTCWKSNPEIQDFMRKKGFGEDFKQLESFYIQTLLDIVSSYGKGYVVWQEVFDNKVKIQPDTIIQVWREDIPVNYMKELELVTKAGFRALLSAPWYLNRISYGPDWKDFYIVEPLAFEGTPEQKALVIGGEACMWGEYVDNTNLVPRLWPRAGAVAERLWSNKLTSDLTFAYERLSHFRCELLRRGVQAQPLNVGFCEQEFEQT

[2] = system: T2, Beta-hexosaminidase subunit alpha (Homo sapiens), P06865 [G269S]; experiment: Chaperoning efficacy at HexA alpha G269S mutant in ATSD patient fibroblasts assessed as maximum increase in enzyme activity using MUGS substrate incubated for 1 to 2 hrs by spectrofluorometry relative to control
T2 sequence (whole entry): T1 sequence (P06865 whole entry) with G269S
Outline: (§1)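 G269S-homozygous ATSD patient fibroblasts plated at 70−90% confluence and treated 5 days with serially diluted compound in DMEM/10% FBS, DMSO held at 1%. After PBS washes, cells were lysed in McIlvaine buffer pH 4.5 with 0.4% Triton X-100 and 0.025% HSA at 4 °C for 30 min. Lysate was incubated with MUGS (1.6 mM) at 37 °C for 1−2 h and stopped with 0.1 M MAP pH 10.5. Fluorescence read at Ex 365/Em 450 nm. Activity expressed relative to mock (1% DMSO) cells; triplicates.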

[3] = system: T2, Beta-hexosaminidase subunit alpha (Homo sapiens), P06865 [G269S]; experiment: Chaperoning efficacy at HexA alpha G269S mutant in ATSD patient fibroblasts assessed as drug level causing maximum increase in enzyme activity using MUGS substrate incubated for 1 to 2 hrs by spectrofluorometry relative to control; outline: as §1
[4] = system: T2, Beta-hexosaminidase subunit alpha (Homo sapiens), P06865 [G269S]; experiment: Chaperoning efficacy at HexA alpha G269S mutant in ATSD patient fibroblasts assessed as maximum increase in enzyme activity using MUGS substrate incubated for 1 to 2 hrs by spectrofluorometry relative to pyrimethamine
[5] = Toxicity against ATSD patient fibroblasts assessed as reduction in beta-galactosidase activity at >400 uM; type: cell-based; design: scale not given: the % may be the effect or the level left; settings: human, fibroblast
[6] = Toxicity against ATSD patient fibroblasts assessed as reduction in beta-galactosidase activity at; type: cell-based; settings: human, fibroblast
[7] = molecular target: T3, Dihydrofolate reductase (Homo sapiens) (UniProt P00374); experiment: Inhibition of human DHFR
T3 sequence (whole entry): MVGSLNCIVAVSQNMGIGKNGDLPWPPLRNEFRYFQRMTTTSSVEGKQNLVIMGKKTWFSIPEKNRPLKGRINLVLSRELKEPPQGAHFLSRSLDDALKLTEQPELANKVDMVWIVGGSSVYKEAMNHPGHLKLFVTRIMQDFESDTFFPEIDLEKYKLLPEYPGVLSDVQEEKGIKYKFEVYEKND

[8] = molecular target: Signal transducer and activator of transcription 3 (Homo sapiens) (UniProt P40763); experiment: Inhibition of STAT3 phosphorylation at 100 uM
[9] = molecular target: Beta-hexosaminidase subunit alpha (Homo sapiens, UniProt P06865, G269S); experiment: Inhibition of HexA alpha G269S mutant in ATSD patient fibroblasts using MUG substrate incubated for 1 to 2 hrs at pH 4.5 by spectrofluorometry
[10] = Toxicity against ATSD patient fibroblasts assessed as reduction in beta-galactosidase activity at >200 uM; type: cell-based; settings: human, fibroblast

Signal transducer and activator of transcription 3 (Homo sapiens), sequence (P40763 whole entry): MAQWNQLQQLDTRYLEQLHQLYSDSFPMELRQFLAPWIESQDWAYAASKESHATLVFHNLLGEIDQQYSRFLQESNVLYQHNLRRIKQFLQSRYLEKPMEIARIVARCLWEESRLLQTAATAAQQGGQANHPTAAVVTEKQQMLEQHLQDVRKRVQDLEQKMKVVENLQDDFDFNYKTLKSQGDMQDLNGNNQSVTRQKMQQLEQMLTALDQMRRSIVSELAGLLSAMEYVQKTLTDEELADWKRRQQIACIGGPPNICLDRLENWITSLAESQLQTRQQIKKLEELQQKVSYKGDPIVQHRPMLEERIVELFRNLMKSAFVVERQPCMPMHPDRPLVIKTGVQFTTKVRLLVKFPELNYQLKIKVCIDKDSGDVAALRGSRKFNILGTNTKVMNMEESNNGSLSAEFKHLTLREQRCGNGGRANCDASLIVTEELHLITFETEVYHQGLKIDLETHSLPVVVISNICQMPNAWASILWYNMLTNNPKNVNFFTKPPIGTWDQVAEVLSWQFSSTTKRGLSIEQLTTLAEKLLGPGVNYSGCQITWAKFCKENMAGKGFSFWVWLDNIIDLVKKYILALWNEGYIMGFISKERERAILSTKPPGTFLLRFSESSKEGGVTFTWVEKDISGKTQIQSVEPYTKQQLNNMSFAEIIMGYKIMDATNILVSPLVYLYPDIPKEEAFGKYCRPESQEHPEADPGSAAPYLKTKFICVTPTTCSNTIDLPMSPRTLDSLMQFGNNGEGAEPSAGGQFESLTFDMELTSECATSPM

Compound | IC50 [1] [µM] | fold change (FC) [2] | Activity [3] [µM] | Activity [5] | also measured
CCc1nc(N)ncc1-c1ccc(C(F)(F)F)cc1 | > 400 | – | – | – | –
CCc1nc(N)[nH]c(=O)c1-c1ccc(Cl)cc1 | > 2100 | – | – | – | –
CC(C)c1nc(N)nc(N)c1-c1ccc(Cl)cc1 | > 410 | – | – | – | –
Cc1nc(N)nc(N)c1-c1ccc(Cl)cc1 | > 560 | – | – | – | –
CCc1nc(N)ncc1-c1ccc(Cl)cc1 | > 400 | – | – | – | –
CCc1nc(N)nc(N)c1-c1ccc(OC)cc1 | 18 | 2 | 30 | > 60% | Activity [6]: Toxic
CCc1nc(N)nc(N)c1-c1ccc(C)cc1 | 40 | 1.7 | 30 | > 60% | Activity [6]: Toxic
NCc1nc(N)nc(N)c1-c1ccc(Cl)cc1 | 180 | – | – | – | –
CCc1ncncc1-c1ccc(C(F)(F)F)cc1 | > 940 | – | – | – | –

Continued, in another order:

IC50 [1] [µM] | fold change (FC) [2] | Activity [3] [µM] | Compound | Activity [5] | also measured
– | 1.5 | – | CCCc1nc(N)nc(N)c1-c1ccc(Cl)cc1 | – | –
– | 2.5 | 100 | CCc1nc(N)nc(N)c1-c1cc(C)cc(C)c1 | > 60% | Activity [4]: 30%
– | 2.2 | 30 | CCc1nc(N)nc(N)c1-c1ccc(C(F)(F)F)cc1 | > 60% | Activity [6]: Toxic
> 1400 | – | – | CCCCc1nc(N)nc(N)c1-c1ccc(Cl)cc1 | – | –
– | 2.1 | 30 | CCc1nc(N)nc(N)c1-c1ccc(Cl)cc1 [PYRIMETHAMINE] | > 60% | Activity [6]: Toxic; inhibition [7]: Active; inhibition [8]: Active
– | 2.7 | – | CCc1nc(N)nc(N)c1-c1ccccc1 | Non-toxic | Activity [4]: 30%; pIC50 [9]: 4.57; Activity [10]: Toxic; inhibition [7]: Active
43 | 2.3 | 100 | CCc1nc(N)nc(N)c1-c1ccccc1C | > 60% | Activity [4]: 30%
– | 2.9 | 100 | CCc1nc(N)nc(N)c1-c1cccc(C)c1 | > 60% | Activity [4]: 30%

Reference: ChEMBL document CHEMBL3576868 (J Med Chem, 2015)
